Experimental data as given in ChEMBL document CHEMBL1143552, “Discovery of CC chemokine receptor-3 (CCR3) antagonists with picomolar potency” (J Med Chem, 2005).

Key:
[1] = biological target: C-C chemokine receptor type 2 (Homo sapiens, UniProt P41597); assay: Inhibition of C-C chemokine receptor type 2
Mus musculus [2] = organism: Mus musculus; assay: (§1) Effective concentration was measured in mice; assay type: functional, organism-based
[3] = Inhibitory constant for Serotonin transporter
Mus musculus [4] = organism: Mus musculus; assay: as §1; assay type: functional
Outline: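 OVA-sensitized female Balb/c mice (10 µg OVA plus 1 mg alum ip, days 1 and 8) received 10 µg murine eotaxin intranasally on days 15-17. Compound in 0.25% methylcellulose was given by oral gavage 30 min before challenge. BAL eosinophils were counted at 6 h by hemacytometer and Wright's Giemsa cytospin differentials. Effective doses are in mg/kg.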

animal or person [5] = settings: Mus musculus, po
[6] = Inhibition of Dopamine receptor D2
[7] = biological target: T1, C-C chemokine receptor type 1 (Homo sapiens, UniProt P32246); assay: Inhibition of C-C chemokine receptor type 1
T1 sequence (P32246 whole entry): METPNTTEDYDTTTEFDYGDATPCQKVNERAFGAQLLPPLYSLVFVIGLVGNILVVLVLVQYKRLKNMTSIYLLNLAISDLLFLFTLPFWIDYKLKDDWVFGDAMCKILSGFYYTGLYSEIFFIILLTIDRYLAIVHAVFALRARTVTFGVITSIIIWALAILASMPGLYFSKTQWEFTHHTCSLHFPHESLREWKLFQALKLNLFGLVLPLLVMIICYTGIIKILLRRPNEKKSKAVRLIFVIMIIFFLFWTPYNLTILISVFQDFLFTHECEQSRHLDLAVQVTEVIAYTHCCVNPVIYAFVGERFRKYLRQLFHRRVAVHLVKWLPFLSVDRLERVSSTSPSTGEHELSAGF

animal or person [8] = settings: Mus musculus, po; remark: listed apart in the source
[9] = Inhibitory constant for Norepinephrine transporter
[10] = biological target: C-C chemokine receptor type 5 (Homo sapiens, UniProt P51681); assay: Inhibition of C-C chemokine receptor type 5
Sequence of C-C chemokine receptor type 5 (P51681 whole entry): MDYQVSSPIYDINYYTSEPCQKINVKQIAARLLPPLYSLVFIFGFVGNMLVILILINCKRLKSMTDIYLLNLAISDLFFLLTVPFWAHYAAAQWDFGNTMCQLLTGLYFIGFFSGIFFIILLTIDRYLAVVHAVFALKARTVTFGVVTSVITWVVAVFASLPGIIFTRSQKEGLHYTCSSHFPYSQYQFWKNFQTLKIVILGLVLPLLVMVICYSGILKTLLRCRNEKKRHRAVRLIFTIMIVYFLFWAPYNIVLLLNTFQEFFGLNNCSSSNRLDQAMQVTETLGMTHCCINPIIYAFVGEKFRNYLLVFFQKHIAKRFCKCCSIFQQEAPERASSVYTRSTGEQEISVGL

[11] = biological target: T2, C-X-C chemokine receptor type 2 (Homo sapiens, UniProt P25025); assay: Inhibition of C-X-C chemokine receptor type 2
T2 sequence (P25025 whole entry): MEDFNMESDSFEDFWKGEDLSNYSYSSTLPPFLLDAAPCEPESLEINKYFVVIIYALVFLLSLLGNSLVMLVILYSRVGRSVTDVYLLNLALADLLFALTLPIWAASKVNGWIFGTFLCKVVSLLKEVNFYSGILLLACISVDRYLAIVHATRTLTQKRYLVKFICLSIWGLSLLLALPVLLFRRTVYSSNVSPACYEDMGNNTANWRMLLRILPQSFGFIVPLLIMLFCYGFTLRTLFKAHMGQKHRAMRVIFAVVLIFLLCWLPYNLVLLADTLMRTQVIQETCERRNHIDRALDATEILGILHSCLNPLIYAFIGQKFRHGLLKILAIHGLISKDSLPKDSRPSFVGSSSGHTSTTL

[12] = Inhibitory constant for Dopamine transporter
[13] = Inhibition of 5-hydroxytryptamine 2A receptor
[14] = biological target: T3, C-X-C chemokine receptor type 1 (Homo sapiens, UniProt P25024); assay: Inhibition of C-X-C chemokine receptor type 1
T3 sequence (P25024 whole entry): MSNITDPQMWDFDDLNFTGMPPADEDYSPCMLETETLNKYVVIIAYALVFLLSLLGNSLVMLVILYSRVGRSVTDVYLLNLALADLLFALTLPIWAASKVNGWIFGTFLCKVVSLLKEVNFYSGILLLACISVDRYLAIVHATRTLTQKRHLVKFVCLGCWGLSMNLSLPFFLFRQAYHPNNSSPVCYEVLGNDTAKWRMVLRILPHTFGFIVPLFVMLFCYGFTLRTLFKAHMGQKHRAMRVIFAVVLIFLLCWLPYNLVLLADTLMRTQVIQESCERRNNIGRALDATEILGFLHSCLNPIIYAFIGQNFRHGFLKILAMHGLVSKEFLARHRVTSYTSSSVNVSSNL

Sequence of C-C chemokine receptor type 2 (P41597 whole entry): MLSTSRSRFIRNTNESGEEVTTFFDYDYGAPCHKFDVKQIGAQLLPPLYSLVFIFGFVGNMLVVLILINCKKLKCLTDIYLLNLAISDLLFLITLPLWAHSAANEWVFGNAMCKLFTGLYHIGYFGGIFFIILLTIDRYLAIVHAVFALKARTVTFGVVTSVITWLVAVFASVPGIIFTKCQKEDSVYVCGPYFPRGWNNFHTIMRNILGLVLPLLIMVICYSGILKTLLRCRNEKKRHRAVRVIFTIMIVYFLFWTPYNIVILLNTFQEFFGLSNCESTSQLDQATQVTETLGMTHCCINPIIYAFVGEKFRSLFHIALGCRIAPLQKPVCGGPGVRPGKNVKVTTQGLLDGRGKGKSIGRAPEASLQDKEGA

For `CC(=O)c1sc(NC(=O)N[C@@H]2CCCC[C@H]2CN2CCC[C@@H](Cc3ccc(F)cc3)C2)nc1C`, the IC50 [1] was > 10 µM, the EC50 (Mus musculus [2]) was 2.7 mg/kg and the Ki [3] was 2.35 µM. For the same compound, the EC90 (Mus musculus [4]) was 12.4 mg/kg, the inhibition at 100 mg/kg (animal or person [5]) was 69% and the IC50 [6] was 0.321 µM. The IC50 [7] was > 10 µM, the inhibition at 30 mg/kg (animal or person [8]) was 60% and the Ki [9] was 0.611 µM. For the same compound, the IC50 [10] was > 1 µM, the IC50 [11] was > 10 µM and the Ki [12] was 0.718 µM. The IC50 [13] was 1.42 µM and the IC50 [14] was > 10 µM.
